The structures appear in SMILES notation. Where only a bound is given, the exact number is not on record here.

The text below walks through data of ChEMBL document CHEMBL1124731, “Synthesis and biological activity of novel quaternary ammonium derivatives of alkylglycerols as potent inhibitors of protein kinase C” (J Med Chem, 1990).

Experiment [1] has as its target T1, Protein kinase C (PKC) (Homo sapiens) (UniProt O94806+P41743+P17252+P05129+Q05655+P05771+Q05513+Q02156+P24723+Q15139+Q04759). The experiment can be described thus: Inhibition of Protein Kinase C purified from HL-60 cells. Format: cell-free. The method, boiled down: (§1)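 Assay at pH 7.5, 25 mM Tris, 10 mM MgCl2, 0.1 mM CaCl2, 40 µg/mL histone, 10 µM ATP with [γ-32P]ATP, 20 µg/mL phosphatidylserine, 2.5 µM OAG. Compound added in ethanol before enzyme; 20 min at 30 °C; TCA-precipitated 32P-histone counted; 0.1% ethanol control; duplicates in three trials, fresh enzyme each.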

Experiment [2] concerns the target T1, Protein kinase C (PKC) (Homo sapiens). The experiment can be described thus: Retained protein kinase C activity in the presence 2.5 uM compound. Format: functional. The method, boiled down:
as §1

Experiment [3] has the same target. The experiment can be described thus: Retained protein kinase C activity in the presence of 1.25 uM compound. Format: functional. The method, boiled down:
as §1

Experiment [4] shares this target. The experiment in a line: Retained protein kinase C activity in the presence of 40 uM compound. The class given is functional. The method, boiled down:
as §1

Experiment [5] has the same target. The experiment in a line: Retained protein kinase C activity in the presence of 5 uM compound. Format: functional. Put shortly: as §1
Experiment [6] has the same target. The experiment can be described thus: Retained protein kinase C activity in the presence of 10 uM compound. Format: functional. Put shortly: as §1
Experiment [7] has the same target. The experiment can be described thus: Retained protein kinase C activity in the presence of 20 uM compound. The class given is functional. The method, boiled down: as §1

In experiment [1], `CCCCCCCCCCCCCCCCCCOCC(COP(=O)([O-])OCC[N+](C)(C)C)OC` (stereo unspecified) had an ID50 of 12 µM. Also, the Activity in experiment [2] was 93%; in experiment [3] it was 99%; in experiment [4], 29%; in experiment [5], 73%; in experiment [6] it was 60%; in experiment [7], 40%.
Compound `CCCCCCCCCCCCCCCCCC1OCC(C[N+](C)(C)CCCO)O1` (stereo unspecified) yielded an ID50 in experiment [1] of 13 µM. For the same compound, the Activity was found to be 99% in experiment [2]; 99% in experiment [3]; 12% in experiment [4]; 61% in experiment [5]; 56% in experiment [6]; 36% in experiment [7].
In turn, `CCCCCCCCCCCCCCCCOCC(COCC[N+](C)(C)C)OC` (stereo unspecified) showed an ID50 in experiment [1] of 31 µM. Also, the Activity in experiment [2] was determined as 91%; in experiment [3], 92%; in experiment [4], 43%; in experiment [5], 83%; in experiment [6], 73%; in experiment [7], 57%.
`CCCCCCCCCCCCCCCCCCSCC(C[N+](C)(C)CCCO)OC` (stereo unspecified) displayed an ID50 in experiment [1] of 5 µM. Also, the Activity in experiment [2] was found to be 56%; in experiment [3] it was 75%; in experiment [4], 23%; in experiment [5], 49%; in experiment [6] it was 39%; in experiment [7], 27%.
For `CC1(C)OC[C@@H](C[N+](C)(C)CCO)O1`, in experiment [1], the ID50 was over 40 µM. Further, the Activity in experiment [2] was 84%; in experiment [3], 88%; in experiment [4], 87%; in experiment [5], 87%; in experiment [6], 88%; in experiment [7], 96%.
In experiment [1], `CCCCCCCCCCCCCCCCSCC(C[N+](C)(C)C)OC` (stereo unspecified) registered an ID50 of 25 µM. Further, the Activity in experiment [2] was determined as 88%; in experiment [3], 112%; in experiment [4] it was 29%; in experiment [5], 81%; in experiment [6], 74%; in experiment [7] it was 54%.
`COC(COc1cccc2ccccc12)C[N+](C)(C)CCO` (stereo unspecified) gave an ID50 in experiment [1] of over 40 µM. The Activity in experiment [2] was 99%; in experiment [3] it was 99%; in experiment [4], 90%; in experiment [5], 83%; in experiment [6] it was 89%; in experiment [7], 87%.
In experiment [1], `CCCCCCCCCCCCCCCCSCC(C[N+](C)(C)CCO)OC` (stereo unspecified) registered an ID50 of 27 µM. Further, the Activity in experiment [2] stood at 90%; in experiment [3] it was 97%; in experiment [4], 42%; in experiment [5], 73%; in experiment [6], 60%; in experiment [7] it was 54%.
For `CCCCCCCCCCCCCCCCOCC(COCCO)OC` (stereo unspecified), the ID50 in experiment [1] stood at 28 µM. Moreover, the Activity was 86% in experiment [2]; 98% in experiment [3]; 43% in experiment [4]; 72% in experiment [5]; 66% in experiment [6]; 53% in experiment [7].
For the compound `CCCCCCCCCCCCCCCCOCC(C[N+](C)(C)CCO)OC` (stereo unspecified), in experiment [1], the ID50 was 17 µM. Also, the Activity in experiment [2] turned out to be 95%; in experiment [3], 107%; in experiment [4], 29%; in experiment [5] it was 87%; in experiment [6], 64%; in experiment [7] it was 42%.
As to `CCCCCCCCCCCCCCCCSCC(C[N+](C)(C)CCO)OCC` (stereo unspecified), the ID50 in experiment [1] turned out to be 37 µM. The Activity in experiment [2] amounted to 84%; in experiment [3], 92%; in experiment [4] it was 47%; in experiment [5], 70%; in experiment [6], 70%; in experiment [7] it was 66%.
The compound `CCCCCCCCCCCCCCCCSCC(C[N+](C)(C)CCCO)OCC` (stereo unspecified) came in with an ID50 in experiment [1] of 26 µM. For the same compound, the Activity in experiment [2] stood at 64%; in experiment [3] it was 78%; in experiment [4], 37%; in experiment [5] it was 67%; in experiment [6], 60%; in experiment [7] it was 59%.
In the case of `CCCCCCCCCCCCCCCCC[C@@H]1OC[C@@H](C[N+](C)(C)CCCO)O1`, the ID50 in experiment [1] amounted to 17 µM. In addition, the Activity was 90% in experiment [2]; 94% in experiment [3]; 19% in experiment [4]; 70% in experiment [5]; 56% in experiment [6]; 43% in experiment [7].
